ChEMBL document CHEMBL5120974, “Antitubercular Activity of Novel 2-(Quinoline-4-yloxy)acetamides with Improved Drug-Like Properties” (ACS Med Chem Lett, 2022)
Values after ≈ are worked out from the molar mass of the structure shown.

Tests used:
[1] = system: Mycobacterium tuberculosis; assay: Antitubercular activity against Mycobacterium tuberculosis H37Rv assessed as bacterial growth inhibition incubated for 7 days by resazurin assay; assay type: functional; conditions: 168 h, time 7 day
[2] = system: HepG2; assay: Cytotoxicity against human HepG2 cells assessed as reduction in cell viability incubated for 72 hrs by MTT assay; assay type: functional
Procedure, shortened: (§1)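 HepG2 and Vero cells were exposed to compound for 72 h, with viability read by MTT (mitochondrial activity) and neutral red uptake (lysosomal integrity). CC₅₀ is the concentration reducing cell viability by 50%.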

[3] = Cytotoxicity against African green monkey Vero cells assessed as reduction in cell viability incubated for 72 hrs by MTT assay; assay type: toxicity, cell-based; conditions: chlorocebus sabaeus; procedure, shortened: as §1
[4] = system: Mycobacterium tuberculosis; assay: Antitubercular activity against Mycobacterium tuberculosis H37Rv infected in mouse RAW 264.7 cells assessed as reduction on bacterial colony growth at 2.5 uM incubated for 2 to 3 weeks; assay type: functional; conditions: time 2-3 weeks
Procedure, shortened: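 Mtb growth inside macrophages (in vitro infection model) was tested with compounds at 2.5 μM; the untreated control got 0.5% DMSO vehicle. Read-out was log₁₀ CFU/well, given as mean ± standard deviation and compared with the untreated group by Dunnett post-test (P < 0.05).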

[5] = Selectivity index, ratio of CC50 for cytotoxicity against human HepG2 cells to MIC for antitubercular activity against Mycobacterium tuberculosis H37Rv; assay type: toxicity, cell-based
Procedure, shortened: (§2)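 SI = CC₅₀/MIC, with the MIC taken against H37Rv. CC₅₀ is the concentration that cuts cell viability by 50%, from cells exposed for 72 h. Viability was read by both MTT (mitochondrial activity) and neutral red uptake (lysosomal integrity).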

[6] = Selectivity index, ratio of CC50 for cytotoxicity against African green monkey Vero cells to MIC for antitubercular activity against Mycobacterium tuberculosis H37Rv; assay type: toxicity, cell-based; procedure, shortened: as §2
[7] = Metabolic stability in rat liver microsomes assessed as half life measured upto 30 min by HPLC-MS/MS analysis; assay type: ADME, Microsome
[8] = Chemical stability of the compound in pH 1.2 HCL assessed as remaining product at 10 uM incubated for 24 hrs by HPLC-MS/MS analysis; assay type: physicochemical; conditions: HCl pH 1.2, pH 1.2, read-out: Stability
Procedure, shortened: (§3)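 Compound incubated 24 h at 37 °C in 0.1 M HCl (pH 1.2), PBS (pH 7.4) or 0.1 M NH₄HCO₃ (pH 9.1). Result is reported as percentage of compound remaining after incubation.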

[9] = Chemical stability of the compound in pH 7.4 PBS assessed as remaining product at 10 uM incubated for 24 hrs by HPLC-MS/MS analysis; assay type: physicochemical; conditions: PBS pH 7.4, pH 7.4, read-out: Stability; procedure, shortened: as §3
[10] = Chemical stability of the compound in pH 9.1 NH4HCO3 assessed as remaining product at 10 uM incubated for 24 hrs by HPLC-MS/MS analysis; assay type: physicochemical; conditions: NH4HCO3 pH 9.1, pH 9.1, read-out: Stability; procedure, shortened: as §3
[11] = Solubility of the compound in HCl at pH 1.2 incubated for 4 hrs by liquid chromatography; assay type: physicochemical; conditions: HCl pH 1.2, pH 1.2
[12] = Solubility of the compound in PBS at pH 7.4 incubated for 4 hrs by liquid chromatography; assay type: physicochemical; conditions: PBS pH 7.4, pH 7.4
[13] = Permeability of the compound at 10 uM measured after 5 hrs by PAMPA based HPLC-MS/MS analysis; assay type: ADME; conditions: read-out: permeability
[14] = Metabolic stability in rat liver microsomes assessed as intrinsic clearance measured upto 30 min by HPLC-MS/MS analysis; assay type: ADME, Microsome; conditions: read-out: CLH
[15] = Clearance in mouse plasma at 25 mg/kg,iv by HPLC analysis; assay type: ADME, organism-based
Procedure, shortened: (§4)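 Mouse pharmacokinetics after a single intravenous dose of 25 mg/kg (61.6 μmol/kg) or an oral dose of 121.6 mg/kg (300 μmol/kg). Plasma drug concentrations were quantified over time, including a 24 h sample after oral dosing. Oral bioavailability was estimated by comparing the two routes.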

[16] = Inter-compartmental clearance in mouse plasma at 25 mg/kg,iv by HPLC analysis; assay type: ADME, organism-based; conditions: in vivo; procedure, shortened: as §4
[17] = Apparent oral clearance in mouse plasma at 121.6 mg/kg,po by HPLC analysis; assay type: ADME, organism-based; procedure, shortened: as §4
[18] = Apparent oral volume of distribution in mouse plasma at 121.6 mg/kg,po by HPLC analysis; assay type: ADME, organism-based; procedure, shortened: as §4
[19] = Absorption rate constant in mouse plasma at 121.6 mg/kg,po by HPLC analysis; assay type: ADME, organism-based; conditions: in vivo; procedure, shortened: as §4
[20] = Oral bioavailability in mouse plasma at 121.6 mg/kg by HPLC analysis; assay type: ADME, organism-based; procedure, shortened: as §4
[21] = Volume of distribution at steady state in mouse plasma at 25 mg/kg,iv by HPLC analysis; assay type: ADME, organism-based; conditions: read-out: Vdss; procedure, shortened: as §4
[22] = Volume of distribution at steady state in mouse plasma at 121.6 mg/kg,po by HPLC analysis; assay type: ADME, organism-based; conditions: in vivo; procedure, shortened: as §4
[23] = Clearance in mouse plasma at 121.6 mg/kg,po by HPLC analysis; assay type: ADME, organism-based; procedure, shortened: as §4
[24] = Cmax in mouse plasma at 121.6 mg/kg,po by HPLC analysis; assay type: ADME, organism-based; design: dose 121.6 mg/kg, route po; procedure, shortened: as §4
[25] = Plasma concentration in mouse plasma at 121.6 mg/kg,po measured after 24 hrs by HPLC analysis; assay type: ADME, organism-based; procedure, shortened: as §4
[26] = Terminal half life in mouse plasma at 25 mg/kg,iv by HPLC analysis; assay type: ADME, organism-based; conditions: read-out: beta t1/2; procedure, shortened: as §4
[27] = Terminal half life in mouse plasma at 121.6 mg/kg,po by HPLC analysis; assay type: ADME, organism-based; conditions: read-out: beta t1/2; procedure, shortened: as §4

`NNC(=O)c1ccncc1` [ISONIAZID] showed an MIC [1] of 2.3 µM (≈ 0.315 µg/mL).
Work on `CCc1cc(OCC(=O)Nc2ccc(N3CCCCC3)cc2)c2cc(OC)ccc2n1` yielded an MIC [1] of 0.19 µM (≈ 0.0797 µg/mL), a CC50 [2] greater than 20 µM and a CC50 at 72 h [3] greater than 20 µM. The Activity [4] was 4.13 log10CFU, the selectivity ratio [5] was greater than 105 and the selectivity ratio [6] was greater than 105.
Work on `COc1ccc2nc(C(F)(F)F)cc(OCC(=O)Nc3ccc(N4CCCCC4)cc3)c2c1` yielded an MIC [1] of 0.17 µM (≈ 0.0781 µg/mL).
With `COc1ccc2nc(C)cc(OCC(=O)N[C@@H](C)C3CCCCC3)c2c1` the MIC [1] was greater than 14 µM.
For `COc1ccc2nc(C)cc(OCC(=O)NC3C4CC5CC(C4)CC3C5)c2c1` (centres undefined), the MIC [1] was 6.6 µM (≈ 2.51 µg/mL).
Work on `COc1ccc2nc(C)cc(OCC(=O)Nc3ccccc3OC)c2c1` yielded an MIC [1] of 0.44 µM (≈ 0.155 µg/mL).
Work on `COc1ccc2nc(C)cc(OCC(=O)NCC3CCCCC3)c2c1` yielded an MIC [1] of 7.3 µM (≈ 2.5 µg/mL).
`COc1ccc2nc(C)cc(OCC(=O)NC3CCC(C)CC3)c2c1` (centres undefined) showed an MIC [1] of 7.3 µM (≈ 2.5 µg/mL).
For `COc1ccc2nc(C)cc(OCC(=O)NC3CCC3)c2c1`, the MIC [1] was 33.3 µM (≈ 10 µg/mL).
With `COc1ccc2nc(C)cc(OCC(=O)Nc3ccc4ccccc4c3)c2c1` the MIC [1] was 0.05 µM (≈ 0.0186 µg/mL).
In the case of `CO[C@H]1/C=C/O[C@@]2(C)Oc3c(C)c(O)c4c(O)c(c(/C=N/N5CCN(C)CC5)c(O)c4c3C2=O)NC(=O)/C(C)=C\C=C\[C@H](C)[C@H](O)[C@@H](C)[C@@H](O)[C@@H](C)[C@H](OC(C)=O)[C@@H]1C` [RIFAMPIN], the MIC [1] was 0.05 µM (≈ 0.0411 µg/mL).
In the case of `COc1ccc2nc(C)cc(OCC(=O)Nc3ccc(N4CCOCC4)cc3)c2c1`, the MIC [1] was 3.1 µM (≈ 1.26 µg/mL).
Compound `Cc1cc(OCC(=O)Nc2ccc(N3CCCCC3)cc2)c2cc(Br)ccc2n1` has an MIC [1] of 0.68 µM (≈ 0.309 µg/mL).
`COc1ccc2nc(C)cc(OCC(=O)NC3CCCCC3)c2c1` gave an MIC [1] of 7.6 µM (≈ 2.5 µg/mL).
In the case of `COc1ccc2nc(C)cc(OCC(=O)NC3CCCCC3C)c2c1` (centres undefined), the MIC [1] was 14.6 µM (≈ 5 µg/mL).
With `COc1ccc2nc(C)cc(OCC(=O)NC3CCCCCC3)c2c1` the MIC [1] was 3.7 µM (≈ 1.27 µg/mL).
Work on `Cc1cc(OCC(=O)Nc2ccc(N3CCCCC3)cc2)c2cc(Cl)ccc2n1` yielded an MIC [1] of 0.75 µM (≈ 0.307 µg/mL).
`O=C(COc1cc(C(F)(F)F)nc2ccc(Cl)cc12)Nc1ccc(N2CCCCC2)cc1` gave an MIC [1] of 86.2 µM (≈ 40 µg/mL).
`CCc1cc(OCC(=O)Nc2ccc(N3CCCCC3)cc2)c2cc(Br)ccc2n1` showed an MIC [1] of 0.34 µM (≈ 0.159 µg/mL).
Work on `COc1ccc2nc(C)cc(OCC(=O)N[C@H](C)C3CCCCC3)c2c1` yielded an MIC [1] greater than 14 µM.
`COc1ccc2nc(C)cc(OCC(=O)N[C@@H]3C[C@@H]4C[C@H]([C@H]3C)C4(C)C)c2c1` showed an MIC [1] of 26.1 µM (≈ 9.98 µg/mL).
With `COc1ccc2nc(C)cc(OCC(=O)N[C@H]3C[C@H]4C[C@@H]([C@@H]3C)C4(C)C)c2c1` the MIC [1] was 3.3 µM (≈ 1.26 µg/mL).
`COc1ccc2nc(C)cc(OCC(=O)Nc3ccc(N4CCCCC4)cc3)c2c1` showed a half-life [7] of 2.93 h, an MIC [1] of 0.09 µM (≈ 0.0365 µg/mL) and a CC50 [2] greater than 20 µM. It also gave a CC50 at 72 h [3] greater than 20 µM, an Activity [4] of 4.13 log10CFU and a remaining at 24 h, 10 µM [8] of 58.3%. For the same compound, the remaining at 24 h, 10 µM [9] was 100%, the remaining at 24 h, 10 µM [10] was 62.1% and the solubility at 4 h [11] was greater than 2500 µM. The solubility at 4 h [12] was 31.4 µM (≈ 12.7 µg/mL), the Papp at 5 h, 10 µM [13] was 4.5 ×10⁻⁶ cm/s and the CLint scaled [14] was 7.5 mL/min/kg. The clearance [15] was 1.47 mL/min/kg, the CL [16] was 5.65 mL/min/kg and the CL/F [17] was 3.77 mL/min/kg. For the same compound, the Vd/F [18] was 0.46 L/kg, the Ka [19] was 3.01 h⁻¹ and the bioavailability [20] was 51%. The Vd [21] was 0.304 L/kg, the Vdss [22] was 0.234 L/kg and the CL/F [23] was 1.92 mL/min/kg. The Cmax [24] was 8300 ng/mL, the concentration at 24 h [25] was 1140 ng/mL and the half-life [26] was 2.27 h. The half-life [27] was 1.72 h, the selectivity ratio [5] was greater than 222 and the selectivity ratio [6] was greater than 222.
In the case of `CCCc1ccc(NC(=O)COc2cc(C)nc3ccc(OC)cc23)cc1`, the MIC [1] was 0.05 µM (≈ 0.0182 µg/mL).
For `COc1ccc2nc(C)cc(OCC(=O)NC3CCCC3)c2c1`, the MIC [1] was 15.9 µM (≈ 5 µg/mL).
With `COc1ccc2nc(C)cc(OCC(=O)Nc3ccc(N4CCSCC4)cc3)c2c1` the MIC [1] was 0.37 µM (≈ 0.157 µg/mL).
In the case of `CCc1cc(OCC(=O)Nc2ccc(N3CCCCC3)cc2)c2cc(Cl)ccc2n1`, the MIC [1] was 0.37 µM (≈ 0.157 µg/mL).
Compound `O=C(COc1cc(C(F)(F)F)nc2ccc(Br)cc12)Nc1ccc(N2CCCCC2)cc1` has an MIC [1] of 78.7 µM (≈ 40 µg/mL).
